Sampled rows, rich in hits. Any-hit rate of the full collection: about 10%.
WT yeast gro inh = growth inhibition of WT yeast, mitochondrial fusion screen | mitochondrial fusion phenotypic screen, WT strain | inhibition, % at 10 µM | actives 2.1% (n = 190,000); in the data active means inhibition above about 58%; tested in S. cerevisiae
PMI activator = increases human mannose-6-phosphate isomerase activity; purified human PMI, coupled resazurin fluorescence, 20 min; hits give high values; 1 = vehicle control, 0 substrate-free wells; actives 0.005% (n = 190,000); activation factor at 20 µM; AID 1214; P34949;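 active means activation factor of 2 or more at 20 µM, relative to plate controls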
Target sequence (P34949 whole entry, looked up): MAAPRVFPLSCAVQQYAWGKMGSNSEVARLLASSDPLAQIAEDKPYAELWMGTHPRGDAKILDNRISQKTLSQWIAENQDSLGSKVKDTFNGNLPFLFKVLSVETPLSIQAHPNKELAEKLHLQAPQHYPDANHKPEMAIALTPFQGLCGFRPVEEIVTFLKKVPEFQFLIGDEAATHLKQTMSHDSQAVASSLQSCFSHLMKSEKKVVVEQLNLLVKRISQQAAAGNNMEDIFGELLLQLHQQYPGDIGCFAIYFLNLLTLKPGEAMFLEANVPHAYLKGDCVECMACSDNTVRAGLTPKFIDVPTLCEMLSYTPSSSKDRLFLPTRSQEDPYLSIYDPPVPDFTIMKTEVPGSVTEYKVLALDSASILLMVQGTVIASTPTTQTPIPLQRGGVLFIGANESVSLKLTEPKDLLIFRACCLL
Lmaj promast = Leishmania major promastigote growth inhibition; Leishmania major promastigotes, resazurin fluorescence viability; inhibition, % at 10 µM; actives 9% (n = 200,000); AID 1063; in the data active means inhibition above about 50%;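 further: promastigotes grown with compound for 44 hours at 28 °C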
Diaphorase act = counter-screen for diaphorase-based assays: diaphorase activators and chemical reducers | Diaphorase/resazurin coupled assay, resorufin fluorescence, 16 min; hits give high values; 1 = vehicle wells, 0 = NADH-free wells | activation factor at 20 µM | actives 0.005% (n = 190,000);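 active means diaphorase activity raised at least twofold by the compound at 20 µM; inactive means activation factor below 2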
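Material: purified diaphorase enzyme from Clostridium kluyveri / Medium: HEPES pH 7.4 buffer with MgCl2 and Tween 20 / Schedule: enzyme reaction of 16 min at room temperature / Measured by: resorufin fluorescence, excitation 544 nm, emission 590 nm / Evaluation: rise in resorufin formation, marking diaphorase activation or chemical reduction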
PMI act hi M6P = PMI (human) activation, high substrate | P34949 | coupled PMI enzyme assay, resazurin fluorescence, 20 min; hits give high values; 1 = untreated enzyme, 0 = substrate-free blank | activation factor at 20 µM | actives 0.34% (n = 190,000) | AID 1216;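 active means activation factor of 2 or more at 20 µM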
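Technique: Diaphorase-driven resazurin-to-resorufin fluorescence, excitation 544, emission 590 nm | Assay system: Human PMI in coupled enzyme assay | Times: Enzyme reaction with compound 20 min at room temperature | Medium: HEPES-buffered pH 7.4 with magnesium and detergent | Reagent: Mannose-6-phosphate 1.0 mM (near-saturating) plus 0.22 mM NADP+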
Lmaj promast 1uM = L. major promastigote growth inhibition, 1 uM repeat | shares compounds with Lmaj promast | resazurin fluorescence, 48 h | inhibition, % at 1 µM | actives 13% (n = 1,100) | AID 1258;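 active means inhibition above about 50% in both repeat tests, limit read from the data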
Starred values were filed as active, the others as inactive.

COC(=O)c1c(NC(NC(=O)c2ccccc2)(C(F)(F)F)C(F)(F)F)sc2c1CCN(C)C2 was read as WT yeast gro inh 54.3, PMI activator 1, Lmaj promast -4.9, Diaphorase act 1 and PMI act hi M6P 1.
`Cc1ccc(O)c(-c2cc(-c3ccccc3C)[nH]n2)c1` gave WT yeast gro inh 78.5*, PMI activator 0.9, Lmaj promast 54.7*, Diaphorase act 0.8, PMI act hi M6P 0.9 and Lmaj promast 1uM 20.4.
For CCOc1ccc(CN(C)CC(=O)NCc2ccccc2Cl)cc1 the results were WT yeast gro inh -22.4, PMI activator 1, Lmaj promast 9.3, Diaphorase act 1 and PMI act hi M6P 0.9.
For CC[n+]1c(/C=C/C=C/N(C(C)=O)c2ccccc2)sc2cc(OC)ccc21 the results were WT yeast gro inh 25.3, PMI activator 1.2, Lmaj promast 87.9*, Diaphorase act 1, PMI act hi M6P 1.3 and Lmaj promast 1uM 28.9.
Cc1cc(/C=N/n2cnnc2)c(C)n1-c1ccc(Cl)cc1 was read as WT yeast gro inh 49.2, PMI activator 1.2, Lmaj promast 27.6, Diaphorase act 0.9 and PMI act hi M6P 1.3.
For CCOC(=O)c1c(C)n(C)c2ccc(OCC(N)=O)cc12 the results were WT yeast gro inh 4.7, PMI activator 0.8, Lmaj promast -4.0, Diaphorase act 0.7 and PMI act hi M6P 0.8.
`CCC(C)NCCOc1cccc(Br)c1` (stereo not given) gave WT yeast gro inh 11.8, PMI activator 1, Lmaj promast 13.5, Diaphorase act 0.9 and PMI act hi M6P 1.1.
Screening CC[C@H](C)C(=O)O[C@H]1CCC=C2C=C[C@H](C)[C@H](CC[C@@H]3C[C@@H](O)CC(=O)O3)[C@H]21 returned WT yeast gro inh 24.6, PMI activator 0.9, Lmaj promast 76.5*, Diaphorase act 0.8, PMI act hi M6P 0.9 and Lmaj promast 1uM -6.1.
Screening O=C(O)CSc1nnc2c(n1)[nH]c1ccccc12 returned WT yeast gro inh -3.8, PMI activator 1.1, Lmaj promast -8.6, Diaphorase act 1 and PMI act hi M6P 1.1.
CCOC(=O)c1cc2c(=O)n3ccccc3nc2n(CC(C)C)c1=NC(=O)c1ccco1 was read as WT yeast gro inh 3.7, PMI activator 0.9, Lmaj promast 42.9, Diaphorase act 0.9 and PMI act hi M6P 0.9.
For CC1CCC2(CC1)NC(=O)N(CC(=O)N1CCN(S(=O)(=O)c3ccccc3)CC1)C2=O (stereo not given) the results were WT yeast gro inh -15.6, PMI activator 1.1, Lmaj promast -1.9, Diaphorase act 1 and PMI act hi M6P 1.
Screening Cc1ccc(S(=O)(=O)c2ccc(Oc3cccc(C)c3)cc2)cc1 returned WT yeast gro inh 12.9, PMI activator 0.9, Lmaj promast 74.5*, Diaphorase act 0.9, PMI act hi M6P 1 and Lmaj promast 1uM 85.2*.
Screening CCOc1ccccc1CN1CCN(Cc2cccc3c2OCO3)CC1CCO (stereo not given) returned WT yeast gro inh -9.0, PMI activator 0.9, Lmaj promast 20.8, Diaphorase act 1 and PMI act hi M6P 1.
Screening COc1cc(CNCc2cccs2)ccc1OCc1ccccc1 returned WT yeast gro inh 14.8, PMI activator 1, Lmaj promast 99.3*, Diaphorase act 1, PMI act hi M6P 1 and Lmaj promast 1uM 92.4*.
`CC1=C(C(=O)Nc2cccc(C)c2C)C(c2cccs2)NC(=S)N1` (stereo not given) gave WT yeast gro inh -13.5, PMI activator 0.9, Lmaj promast 7.0, Diaphorase act 1 and PMI act hi M6P 1.
CN(C)CC/C=C1\c2cc(F)ccc2CSc2ccccc21 was read as WT yeast gro inh 14.6, PMI activator 1.2, Lmaj promast 71.6*, Diaphorase act 0.9, PMI act hi M6P 1.1 and Lmaj promast 1uM -4.5.
`CCCCc1c(C)nn(-c2nnc3c4ccccc4n(C)c3n2)c1C` gave WT yeast gro inh 47.9, PMI activator 1, Lmaj promast 87.5*, Diaphorase act 0.9, PMI act hi M6P 1 and Lmaj promast 1uM -27.5.
For CC(C)(C)c1ccc(-n2nc(C#N)c(Cl)cc2=O)cc1 the results were WT yeast gro inh 62.2, PMI activator 1, Lmaj promast 100.5*, Diaphorase act 0.9, PMI act hi M6P 0.9 and Lmaj promast 1uM 92.3*.
`O=C(Nn1c(=O)[nH]c2ccccc2c1=O)c1ccco1` gave WT yeast gro inh -11.9, PMI activator 1, Lmaj promast 2.5, Diaphorase act 0.9 and PMI act hi M6P 1.
Screening O=C(Oc1ccccc1)c1cc2ccccc2o1 returned WT yeast gro inh -5.6, PMI activator 1, Lmaj promast -3.1, Diaphorase act 0.9 and PMI act hi M6P 0.9.
`Cc1ccc2nc(Cl)c3nnnn3c2c1` gave WT yeast gro inh 68.4, PMI activator 1.2, Lmaj promast 100.2*, Diaphorase act 1, PMI act hi M6P 1.1 and Lmaj promast 1uM 92.7*.
O=C(Nc1ccc(Cl)cc1)Nc1ccc2c(c1)N1CCN=C1S2 was read as WT yeast gro inh 6.9, PMI activator 0.8, Lmaj promast 100.3*, Diaphorase act 1.2, PMI act hi M6P 0.9 and Lmaj promast 1uM 0.7.
O=C(Nc1nc(-c2ccccc2)cs1)c1ccc(N2CCOCC2)c([N+](=O)[O-])c1 was read as WT yeast gro inh 14.6, PMI activator 0.9, Lmaj promast 98.2*, Diaphorase act 0.8, PMI act hi M6P 0.9 and Lmaj promast 1uM 14.0.
Screening CCCN(Cc1ccccc1)C(=S)Nc1ccc(OC(F)F)cc1 returned WT yeast gro inh 1.4, PMI activator 0.9, Lmaj promast -6.3, Diaphorase act 1 and PMI act hi M6P 1.1.
CCCNC(=S)N1CCC(c2nc3cc(C)c(C)cc3[nH]2)CC1 was read as WT yeast gro inh -1.1, PMI activator 1, Lmaj promast 2.4, Diaphorase act 0.9 and PMI act hi M6P 1.
COC(=O)c1cc(C)sc1NC(=O)C1CC(=O)NN1Cc1ccccc1 (stereo not given) was read as WT yeast gro inh 11.1, PMI activator 0.9, Lmaj promast 95.4*, Diaphorase act 0.9, PMI act hi M6P 0.9 and Lmaj promast 1uM 1.6.
For Oc1ccccc1C=NCC(O)c1ccccc1 (stereo not given) the results were WT yeast gro inh -30.1, PMI activator 0.8, Lmaj promast 44.7, Diaphorase act 0.8 and PMI act hi M6P 0.8.
Screening Cc1cc(C(=O)CSc2nnc(N)s2)c(C)n1CCc1ccc(Cl)cc1 returned WT yeast gro inh 10.2, PMI activator 1, Lmaj promast 21.0, Diaphorase act 0.9 and PMI act hi M6P 0.9.
Screening CN(C)CCN(C)Cc1ccc2c(c1)Cc1ccccc1-2 returned PMI activator 1, Diaphorase act 0.9 and PMI act hi M6P 1.

Assay outcomes deposited in PubChem by several laboratories.
